Results published in ChEMBL document CHEMBL4014341, “Discovery of a Human Neuromedin U Receptor 1-Selective Hexapeptide Agonist with Enhanced Serum Stability” (J Med Chem, 2017).
Peptide text beside a SMILES is read from it.

Target: T1, Neuromedin-U receptor 1 (Homo sapiens, UniProt Q9HB89)
T1 sequence (Q9HB89 whole entry): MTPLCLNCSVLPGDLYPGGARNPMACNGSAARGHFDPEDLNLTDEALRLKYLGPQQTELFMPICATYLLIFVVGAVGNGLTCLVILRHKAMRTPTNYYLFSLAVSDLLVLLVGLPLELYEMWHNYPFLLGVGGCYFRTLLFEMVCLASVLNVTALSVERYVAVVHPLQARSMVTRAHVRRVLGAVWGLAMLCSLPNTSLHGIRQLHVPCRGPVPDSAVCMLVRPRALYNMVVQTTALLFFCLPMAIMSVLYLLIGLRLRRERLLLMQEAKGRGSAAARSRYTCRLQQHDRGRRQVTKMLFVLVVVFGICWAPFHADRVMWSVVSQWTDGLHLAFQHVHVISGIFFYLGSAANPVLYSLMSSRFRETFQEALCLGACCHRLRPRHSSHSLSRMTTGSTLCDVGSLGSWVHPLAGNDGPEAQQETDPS
Experiment: Agonist activity at human NMUR1 expressed in CHO cells assessed as induction of Ca2+ flux after 18 hrs by Fluo-4 AM dye based FLIPR assay
Format: functional, cell-based
In short: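 CHO cells stably expressing human NMUR1 or NMUR2 were seeded at 2.0 × 10^4/well. After 18 h they were loaded 40 min with 4 μM Fluo-4 AM in HBSS/10 mM HEPES/2.5 mM probenecid pH 7.4 with 1% FCS, then washed. Peptides in buffer with 0.05% BSA/0.001% Triton X-100 were tested at 10−12−10−6 M in triplicate. Calcium flux was read by FLIPR from the maximal value, and EC50 was obtained by curve fitting.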

EC50: 0.17 nM
SMILES: CC(C)C[C@H](NC(=O)[C@H](Cc1ccccc1)NC(=O)[C@H](Cc1ccc(O)cc1)NC(=O)CNC(=O)[C@H](CCCNC(=N)N)NC(=O)[C@H](CO)NC(=O)[C@H](CCC(N)=O)NC(=O)[C@H](CO)NC(=O)[C@H](C)NC(=O)[C@H](Cc1ccccc1)NC(=O)[C@@H]1CCCN1C(=O)[C@H](CO)NC(=O)[C@H](CCC(N)=O)NC(=O)[C@H](Cc1ccccc1)NC(=O)[C@H](CCC(=O)O)NC(=O)[C@H](CCC(=O)O)NC(=O)[C@H](CC(=O)O)NC(=O)[C@@H](NC(=O)[C@H](CCCNC(=N)N)NC(=O)[C@@H](N)Cc1ccccc1)C(C)C)C(=O)N[C@@H](Cc1ccccc1)C(=O)N[C@@H](CCCNC(=N)N)C(=O)N1CCC[C@H]1C(=O)N[C@@H](CCCNC(=N)N)C(=O)N[C@@H](CC(N)=O)C(N)=O (H-FRVDEEFQSPFASQSRGYFLFRPRN-NH2)
